{"source": "paper PMC3092375", "about": "(Journal of natural products, 2011)", "key": {"α-glucosidase": {"molecular_target": "α-glucosidase (Saccharomyces cerevisiae, UniProt P53341)", "sequence (P53341 whole entry)": "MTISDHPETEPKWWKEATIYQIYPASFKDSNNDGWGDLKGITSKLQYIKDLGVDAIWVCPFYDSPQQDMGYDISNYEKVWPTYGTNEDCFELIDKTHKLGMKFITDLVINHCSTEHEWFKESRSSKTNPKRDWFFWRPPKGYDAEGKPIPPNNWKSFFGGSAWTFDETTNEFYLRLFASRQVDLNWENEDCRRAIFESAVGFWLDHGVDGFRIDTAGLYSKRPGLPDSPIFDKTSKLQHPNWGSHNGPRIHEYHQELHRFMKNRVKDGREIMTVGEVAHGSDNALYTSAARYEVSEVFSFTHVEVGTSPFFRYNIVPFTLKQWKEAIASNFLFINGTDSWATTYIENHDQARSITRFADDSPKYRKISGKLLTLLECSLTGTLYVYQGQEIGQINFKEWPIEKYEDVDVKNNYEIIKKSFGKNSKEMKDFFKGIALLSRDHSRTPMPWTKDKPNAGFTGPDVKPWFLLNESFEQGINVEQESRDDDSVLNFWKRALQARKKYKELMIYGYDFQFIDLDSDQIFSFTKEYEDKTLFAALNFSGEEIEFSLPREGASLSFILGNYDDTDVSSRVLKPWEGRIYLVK", "details": "previous report; cited from earlier work"}, "human neutrophils [1]": {"system": "human neutrophils", "assay": "superoxide anion generation by human neutrophils in response to fMLP/CB", "format": "cell-based", "details": "Neutrophil"}, "[2]": {"system": "HCT-8 (colon) cancer cell line", "assay": "in vitro cytotoxicity", "format": "cell-based, human", "details": "HCT-8 colon cells; compared with KB and DU145", "method_in_brief": "(§1)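 Cells grown in RPMI-1640 with 25 mM HEPES, 0.25% sodium bicarbonate, 10% FBS and 100 μg/mL kanamycin. Freshly trypsinized cells were seeded at 5000 per well, and test compound was added from DMSO-diluted stock. After three days, cells were fixed with cold 10% TCA and stained with 0.4% sulforhodamine B, and the solubilized dye was read at 562 nm.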"}, "[3]": {"system": "A549 (lung) cancer cell line", "assay": "in vitro cytotoxicity", "format": "cell-based, human", "details": "A549 lung cells; compared with KB and DU145", "method_in_brief": "as §1"}, "[4]": {"system": "DU145 (prostate) cancer cell line", "assay": "in vitro cytotoxicity", "format": "cell-based, human", "details": "DU145 versus the other cancer cell lines"}, "[5]": {"system": "KB (nasopharyngeal) cancer cell line", "assay": "in vitro cytotoxicity", "format": "cell-based, human", "details": "KB versus the other cancer cell lines"}, "human neutrophils [6]": {"system": "human neutrophils", "assay": "elastase release by human neutrophils in response to fMLP/CB", "format": "cell-based", "details": "read-out: elastase IC50, mean ± S.E.M. (n = 3–4)"}}}
{"smiles": "C=C[C@@H](O)C#CC#CC/C=C\\CCCCCCC", "note": "[Compound 28, (3R)-(−)-falcarinol]", "values": [{"measurement": "inhibition of α-glucosidase activity", "setting": "α-glucosidase", "result": "strongly inhibited"}]}
{"smiles": "C=C[C@H](O)C#CC#CC[C@@H](O)[C@H](O)CCCCCCC", "note": "[Compound 30, (3S,9R,10R)-panaxytriol]", "values": [{"measurement": "inhibition of α-glucosidase activity", "setting": "α-glucosidase", "result": "strongly inhibited"}]}
{"smiles": "CC1(C)CC[C@]2(C(=O)O[C@@H]3O[C@H](CO)[C@@H](O)[C@H](O)[C@H]3O)CC[C@]3(C)C(=CC[C@@H]4[C@@]5(C)CC[C@H](O[C@@H]6O[C@H](C(=O)O)[C@@H](O[C@H]7O[C@@H](CO)[C@H](O)[C@H]7O)[C@H](O[C@@H]7O[C@H](CO)[C@@H](O)[C@H](O)[C@H]7O)[C@H]6O)C(C)(C)[C@@H]5CC[C@]43C)[C@@H]2C1", "note": "[Compound 9, stipuleanoside R2]", "values": [{"measurement": "IC50", "setting": "human neutrophils [1]; read-out: IC50 values, inhibition of superoxide anion generation and elastase release", "result": "0.78 to 43.6", "unit": "µM"}]}
{"smiles": "C/C(=C/CC[C@](C)(O)[C@H]1CC[C@]2(C)[C@@H]1[C@H](O)C[C@@H]1[C@@]3(C)CC[C@H](O)C(C)(C)[C@@H]3[C@@H](O[C@@H]3O[C@H](CO)[C@@H](O)[C@H](O)[C@H]3O[C@@H]3O[C@H](CO)[C@@H](O)[C@H](O)[C@H]3O)C[C@]12C)CO", "note": "[Compound 1, panajaponol A]", "values": [{"measurement": "cytotoxicity", "setting": "[2]", "result": "significantly less susceptible"}, {"measurement": "cytotoxicity", "setting": "[3]", "result": "significantly less susceptible"}, {"measurement": "selective cytotoxic activity", "setting": "[4]", "result": "greater than two- to three-fold selective"}, {"measurement": "selective cytotoxic activity", "setting": "[5]", "result": "greater than two- to three-fold selective"}]}
{"smiles": "C=CCCCCC[C@H](O)[C@@H](O)CC#CC#C[C@@H](O)CC", "note": "[Compound 27, panaxjapyne C]", "values": [{"measurement": "inhibition of α-glucosidase activity", "setting": "α-glucosidase", "result": "strongly inhibited"}]}
{"smiles": "CCCCCCC/C=C\\CC#CC#CC(O)CC", "note": "(stereo not drawn) [Compound 25, panaxjapyne A]", "values": [{"measurement": "inhibition of α-glucosidase activity", "setting": "α-glucosidase", "result": "strongly inhibited"}]}
{"smiles": "c1ccc2c(c1)[I+]c1ccccc1-2", "note": "[DPI, Diphenyleneiodonium, reference compound]", "values": [{"measurement": "IC50", "setting": "human neutrophils [1]; read-out: superoxide IC50", "result": "1.02 ± 0.35", "unit": "µM"}]}
{"smiles": "O=S(=O)(F)Cc1ccccc1", "note": "[PMSF, phenylmethylsulfonyl fluoride]", "values": [{"measurement": "IC50", "setting": "human neutrophils [6]", "result": "95 ± 25", "unit": "µM"}]}
{"smiles": "C=C[C@H](O)C#CC#C/C=C/[C@@H](O)CCCCCCC", "note": "[Compound 29, (3S,10S)-panaxydiol]", "values": [{"measurement": "inhibition of α-glucosidase activity", "setting": "α-glucosidase", "result": "strongly inhibited"}]}
